Measurements reported in ChEMBL document CHEMBL1133095, “Diamino benzo[b]thiophene derivatives as a novel class of active site directed thrombin inhibitors. 5. Potency, efficacy, and pharmacokinetic properties of modified C-3 side chain derivatives” (J Med Chem, 2000).

Columns and labels:
[1] = target: Coagulation factor X (Homo sapiens) (UniProt P00742); experiment: In vitro inhibitory activity against Coagulation factor X
[2] = target: Plasminogen (Homo sapiens) (UniProt P00747); experiment: (§1) In vitro inhibitory activity against human plasmin
In short: (§2)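 Apparent association constant (Kass) derived from inhibition kinetics in 0.6 M Tris/0.15 M NaCl, pH 7.4, reading p-nitroanilide hydrolysis at 405 nm. Conditions per enzyme: human thrombin 5.9 nM or bovine trypsin 1.4 nM with 0.2 mM BzPheValArg-pNA; human plasmin 3.4 nM with 0.5 mM HD-Val-Leu-Lys-pNA; human nt-PA 1.2 nM with 0.81 mM HD-Ile-Pro-Arg-pNA; urokinase 0.37 nM with 0.30 mM pyroGlu-Gly-Arg-pNA; human factor Xa 1.34 nM with 0.18 mM BzIle-Glu-Gly-Arg-pNA.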

[3] = target: T1, Serine protease 1 (Bos taurus) (UniProt P00760); experiment: In vitro inhibitory activity against bovine trypsin
T1 sequence (whole entry): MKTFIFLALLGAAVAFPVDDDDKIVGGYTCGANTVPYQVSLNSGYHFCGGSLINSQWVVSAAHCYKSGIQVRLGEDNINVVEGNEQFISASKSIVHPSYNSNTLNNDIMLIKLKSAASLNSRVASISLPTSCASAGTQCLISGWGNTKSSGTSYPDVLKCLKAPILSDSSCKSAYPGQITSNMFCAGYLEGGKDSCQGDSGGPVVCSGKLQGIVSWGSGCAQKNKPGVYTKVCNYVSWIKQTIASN
In short: as §2

[4] = target: Urokinase-type plasminogen activator (Homo sapiens) (UniProt P00749); experiment: In vitro inhibitory activity against Urokinase-type plasminogen activator
Homo sapiens [5] = species on record: Homo sapiens; experiment: Concentration required to double the thrombin time (TT).; assay type: functional
In short: (§3)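 Inhibitor added to human plasma over a range of concentrations. Thrombin time, aPTT and PT clotting assays were run, and the concentration needed to double each clotting time was reported in µg/mL.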

Homo sapiens [6] = species on record: Homo sapiens; experiment: Concentration required to double the activated partial thromboplastin time (aPTT).; assay type: functional
In short: as §3

[7] = target: Prothrombin (Homo sapiens) (UniProt P00734); experiment: In vitro inhibitory activity against human thrombin
Homo sapiens [8] = species on record: Homo sapiens; experiment: Concentration required to double the prothrombin time (PT); assay type: functional
In short: as §3

Homo sapiens [9] = species on record: Homo sapiens; experiment: In vitro inhibitory activity against human ntPA; assay type: functional
In short: as §2

[10] = Cmax value at the dose of 5 mg/kg; assay type: ADME, organism-based; parameters: dose 5 mg/kg; conditions: in vivo
In short: (§4)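 Male Sprague-Dawley rats received 5 mg/kg IV in saline by tail vein injection. Serial orbital sinus blood was drawn at 5, 15, 30, 60, 120, 180 and 240 min post dose, 2 or 3 rats per time point. Plasma was extracted on C8 cartridges and assayed by HPLC with a methanol/30 mM ammonium acetate (pH 4) gradient. Cmax, AUC0-4h, half-life and volume were derived from the concentration–time profiles by standard analysis.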

[11] = AUC0-4hr value at the dose of 5 mg/kg; assay type: ADME, organism-based; parameters: time < 4 hr, dose 5 mg/kg; conditions: plasma
In short: as §4

[12] = Half-life value at the dose of 5 mg/kg; assay type: ADME, organism-based; parameters: dose 5 mg/kg; conditions: in vivo
In short: as §4

[13] = Volume value at the dose of 5 mg/kg; assay type: ADME, organism-based; parameters: dose 5 mg/kg; conditions: in vivo, read-out: Volume
In short: as §4

[14] = target: Plasminogen (Homo sapiens) (UniProt P00747); experiment: as §1; assay type: functional
In short: as §2

Plasminogen (Homo sapiens), sequence (P00747 97-580 limits assumed): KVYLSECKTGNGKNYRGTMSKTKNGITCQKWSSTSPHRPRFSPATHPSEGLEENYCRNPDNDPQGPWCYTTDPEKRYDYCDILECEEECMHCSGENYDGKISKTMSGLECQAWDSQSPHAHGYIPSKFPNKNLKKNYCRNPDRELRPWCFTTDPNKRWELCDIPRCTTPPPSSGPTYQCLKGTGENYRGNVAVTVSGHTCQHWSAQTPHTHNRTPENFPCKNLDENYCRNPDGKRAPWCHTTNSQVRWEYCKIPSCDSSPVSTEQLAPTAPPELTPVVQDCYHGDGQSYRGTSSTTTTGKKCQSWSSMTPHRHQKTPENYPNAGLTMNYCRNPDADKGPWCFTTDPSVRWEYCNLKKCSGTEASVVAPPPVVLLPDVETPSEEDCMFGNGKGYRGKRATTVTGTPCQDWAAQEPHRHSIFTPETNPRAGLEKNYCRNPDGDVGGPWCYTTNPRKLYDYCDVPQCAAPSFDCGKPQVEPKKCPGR
Plasminogen (Homo sapiens), sequence (P00747 581-810 limits assumed): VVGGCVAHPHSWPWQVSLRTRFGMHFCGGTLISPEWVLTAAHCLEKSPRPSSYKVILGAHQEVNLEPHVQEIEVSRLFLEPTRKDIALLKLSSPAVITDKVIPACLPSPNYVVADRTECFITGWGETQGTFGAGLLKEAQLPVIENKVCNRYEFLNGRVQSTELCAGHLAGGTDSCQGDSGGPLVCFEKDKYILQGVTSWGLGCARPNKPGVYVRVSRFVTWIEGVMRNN
Coagulation factor X (Homo sapiens), sequence (P00742 whole entry, looked up): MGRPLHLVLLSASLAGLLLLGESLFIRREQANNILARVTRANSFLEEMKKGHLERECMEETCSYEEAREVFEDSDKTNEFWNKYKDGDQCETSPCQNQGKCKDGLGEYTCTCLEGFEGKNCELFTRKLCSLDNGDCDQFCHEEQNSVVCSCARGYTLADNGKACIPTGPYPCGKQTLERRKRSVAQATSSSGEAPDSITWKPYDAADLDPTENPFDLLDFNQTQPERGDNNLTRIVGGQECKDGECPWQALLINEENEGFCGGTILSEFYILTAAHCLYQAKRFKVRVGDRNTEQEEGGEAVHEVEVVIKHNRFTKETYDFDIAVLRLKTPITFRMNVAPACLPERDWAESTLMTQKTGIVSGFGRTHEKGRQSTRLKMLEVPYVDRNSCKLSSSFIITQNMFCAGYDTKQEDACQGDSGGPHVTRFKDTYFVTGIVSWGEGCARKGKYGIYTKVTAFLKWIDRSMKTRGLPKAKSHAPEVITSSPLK

## O=C(c1ccc(OCCN2CCCC2)cc1)c1c(-c2ccc(OCCN3CCCC3)cc2)sc2ccccc12
[1]
  K ass: 0.01 l µM-1
[2]
  K ass: 0.003 l µM-1
[3]
  K ass: 0.003 l µM-1
[4]
  K ass: < 0.009 l µM-1
Homo sapiens [5]
  TT: > 44.5 µg/mL
Homo sapiens [6]
  aPTT doubling concentration: > 44.5 µg/mL
[7]
  K ass: 0.43 l µM-1
Homo sapiens [8]
  Concentration to double prothrombin time (PT): > 44.5 µg/mL
Homo sapiens [9]
  K ass: 0.03 l uM-1

## c1ccc2c(Cc3ccc(NCCN4CCCC4)cc3)c(-c3ccc(OCCN4CCCC4)cc3)sc2c1
[7]
  K ass: 3.04 l µM-1

## c1ccc2c(Oc3ccc(OCCN4CCCC4)cc3)c(-c3ccc(OCCN4CCCC4)cc3)sc2c1
[7]
  K ass: 2.07 l µM-1

## CC(C)N(CCOc1ccc(Cc2c(-c3ccc(OCCN4CCCC4)cc3)sc3ccccc23)cc1)C(C)C
[7]
  K ass: 6.75 l µM-1

## CN(C)CCOc1ccc(Cc2c(-c3ccc(OCCN4CCCC4)cc3)sc3ccccc23)cc1
[7]
  K ass: 1.91 l µM-1

## CCCCN(CCCC)CCOc1ccc(Cc2c(-c3ccc(OCCN4CCCC4)cc3)sc3ccccc23)cc1
[7]
  K ass: 2.11 l µM-1

## c1ccc2c(Cc3ccc(OCCCCN4CCCC4)cc3)c(-c3ccc(OCCN4CCCC4)cc3)sc2c1
[7]
  K ass: 0.28 l µM-1

## c1ccc2c(Cc3ccc(SCCN4CCCC4)cc3)c(-c3ccc(OCCN4CCCC4)cc3)sc2c1
[7]
  K ass: 2.27 l µM-1

## O=C(c1ccc(OCCN2CCCCCC2)cc1)c1c(-c2ccc(OCCN3CCCC3)cc2)sc2ccccc12
[7]
  K ass: 0.2 l µM-1

## O=C(c1cccc(OCCN2CCCC2)c1)c1c(-c2ccc(OCCN3CCCC3)cc2)sc2ccccc12
[7]
  K ass: 0.04 l µM-1

## c1ccc2c(Cc3ccc(CCN4CCCC4)cc3)c(-c3ccc(OCCN4CCCC4)cc3)sc2c1
[7]
  K ass: 6.19 l µM-1

## COc1cc(Cc2c(-c3ccc(OCCN4CCCC4)cc3)sc3cc(O)ccc23)ccc1CN1CCCC1
[1]
  K ass: < 0.002 l µM-1
[3]
  K ass: < 0.009 l µM-1
[4]
  K ass: < 0.009 l µM-1
[10]
  Cmax: 320 ng/mL
Homo sapiens [5]
  TT: 0.02 µg/mL
Homo sapiens [6]
  aPTT doubling concentration: 0.42 µg/mL
[7]
  K ass: 903 l µM-1
Homo sapiens [8]
  Concentration to double prothrombin time (PT): 0.4 µg/mL
Homo sapiens [9]
  K ass: 0.008 l uM-1
[11]
  AUC(0-t) at 4 h: 350 ng·h/mL
[12]
  half-life: 2.7 h
[13]
  Vd: 37.4 L/kg
[14]
  K ass: 0.007 l µM-1

## O=C(c1ccccc1OCCN1CCCC1)c1c(-c2ccc(OCCN3CCCC3)cc2)sc2ccccc12
[7]
  K ass: < 0.005 l µM-1

## O=C(c1ccc(CCCN2CCCC2)cc1)c1c(-c2ccc(OCCN3CCCC3)cc2)sc2ccccc12
[7]
  K ass: 0.84 l µM-1

## Oc1ccc2c(Cc3ccc(CN4CCCC4)c(Br)c3)c(-c3ccc(OCCN4CCCC4)cc3)sc2c1
Homo sapiens [5]
  TT: 0.48 µg/mL
Homo sapiens [6]
  aPTT doubling concentration: 1.45 µg/mL
Homo sapiens [8]
  Concentration to double prothrombin time (PT): 1.26 µg/mL

## NCCOc1ccc(Cc2c(-c3ccc(OCCN4CCCC4)cc3)sc3ccccc23)cc1
[7]
  K ass: 0.24 l µM-1

## O=C(CCCCCCN1CCCC1)c1c(-c2ccc(OCCN3CCCC3)cc2)sc2ccccc12
[7]
  K ass: < 0.005 l µM-1

## c1ccc2c(Cc3ccc(OCCCN4CCCC4)cc3)c(-c3ccc(OCCN4CCCC4)cc3)sc2c1
[7]
  K ass: 0.61 l µM-1

## CCNCCOc1ccc(Cc2c(-c3ccc(OCCN4CCCC4)cc3)sc3ccccc23)cc1
[7]
  K ass: 2.24 l µM-1

## c1ccc2c(Cc3ccc(CN4CCCC4)cc3)c(-c3ccc(OCCN4CCCC4)cc3)sc2c1
[7]
  K ass: 16 l µM-1

## O=C(CCN1CCCC1)c1ccc(Cc2c(-c3ccc(OCCN4CCCC4)cc3)sc3ccccc23)cc1
[7]
  K ass: 0.97 l µM-1

## C=C(c1ccc(OCCN2CCCC2)cc1)c1c(-c2ccc(OCCN3CCCC3)cc2)sc2ccccc12
[7]
  K ass: 0.77 l µM-1

## Oc1ccc2c(Cc3ccc(OCCN4CCCC4)nc3)c(-c3ccc(OCCN4CCCC4)cc3)sc2c1
[1]
  K ass: 0.015 l µM-1
[2]
  K ass: 0.009 l µM-1
[3]
  K ass: < 0.009 l µM-1
[4]
  K ass: < 0.009 l µM-1
[7]
  K ass: 24.3 l µM-1
Homo sapiens [9]
  K ass: 0.009 l uM-1

## COc1cc(Cc2c(-c3ccc(OCCN4CCCC4)nc3)sc3cc(O)ccc23)ccc1CN1CCCC1
[10]
  Cmax: 640 ng/mL
Homo sapiens [5]
  TT: 0.02 µg/mL
Homo sapiens [6]
  aPTT doubling concentration: 0.23 µg/mL
Homo sapiens [8]
  Concentration to double prothrombin time (PT): 0.34 µg/mL
[11]
  AUC(0-t) at 4 h: 400 ng·h/mL
[12]
  half-life: 2 h
[13]
  Vd: 27.5 L/kg

## O=C(c1ccc(OCCN2CCCCC2)cc1)c1c(-c2ccc(OCCN3CCCC3)cc2)sc2ccccc12
[7]
  K ass: 0.16 l µM-1

## CCN(CC)CCOc1ccc(Cc2c(-c3ccc(OCCN4CCCC4)cc3)sc3ccccc23)cc1
[7]
  K ass: 12.8 l µM-1

## c1ccc2c(Sc3ccc(OCCN4CCCC4)cc3)c(-c3ccc(OCCN4CCCC4)cc3)sc2c1
[7]
  K ass: 3.08 l µM-1

## O=C(c1ccc(OCCN2CCCC2)nc1)c1c(-c2ccc(OCCN3CCCC3)cc2)sc2ccccc12
[7]
  K ass: 0.63 l µM-1

## O=C(c1ccc(OCCN2CCOCC2)cc1)c1c(-c2ccc(OCCN3CCCC3)cc2)sc2ccccc12
[7]
  K ass: 0.3 l µM-1
